Test results taken from ChEMBL document CHEMBL4706565, “Anti-glioma effects of 2-aminothiophene-3-carboxamide derivatives, ANO1 channel blockers” (Eur J Med Chem, 2020).
Calls of active or inactive are those of the source. The rule behind the calls is not given here.

Assays:
[1] = molecular target: T1, Anoctamin-1 (Mus musculus) (UniProt Q8BHY3); experiment: Inhibition of GFP-fused mouse ANO1 channel expressed in HEK293A cells assessed as inhibition of current amplitude at 10 uM at membrane potential of +80 mV by patch clamp electrophysiology assay; format: cell-based; conditions: HEK293-A
T1 sequence (whole entry): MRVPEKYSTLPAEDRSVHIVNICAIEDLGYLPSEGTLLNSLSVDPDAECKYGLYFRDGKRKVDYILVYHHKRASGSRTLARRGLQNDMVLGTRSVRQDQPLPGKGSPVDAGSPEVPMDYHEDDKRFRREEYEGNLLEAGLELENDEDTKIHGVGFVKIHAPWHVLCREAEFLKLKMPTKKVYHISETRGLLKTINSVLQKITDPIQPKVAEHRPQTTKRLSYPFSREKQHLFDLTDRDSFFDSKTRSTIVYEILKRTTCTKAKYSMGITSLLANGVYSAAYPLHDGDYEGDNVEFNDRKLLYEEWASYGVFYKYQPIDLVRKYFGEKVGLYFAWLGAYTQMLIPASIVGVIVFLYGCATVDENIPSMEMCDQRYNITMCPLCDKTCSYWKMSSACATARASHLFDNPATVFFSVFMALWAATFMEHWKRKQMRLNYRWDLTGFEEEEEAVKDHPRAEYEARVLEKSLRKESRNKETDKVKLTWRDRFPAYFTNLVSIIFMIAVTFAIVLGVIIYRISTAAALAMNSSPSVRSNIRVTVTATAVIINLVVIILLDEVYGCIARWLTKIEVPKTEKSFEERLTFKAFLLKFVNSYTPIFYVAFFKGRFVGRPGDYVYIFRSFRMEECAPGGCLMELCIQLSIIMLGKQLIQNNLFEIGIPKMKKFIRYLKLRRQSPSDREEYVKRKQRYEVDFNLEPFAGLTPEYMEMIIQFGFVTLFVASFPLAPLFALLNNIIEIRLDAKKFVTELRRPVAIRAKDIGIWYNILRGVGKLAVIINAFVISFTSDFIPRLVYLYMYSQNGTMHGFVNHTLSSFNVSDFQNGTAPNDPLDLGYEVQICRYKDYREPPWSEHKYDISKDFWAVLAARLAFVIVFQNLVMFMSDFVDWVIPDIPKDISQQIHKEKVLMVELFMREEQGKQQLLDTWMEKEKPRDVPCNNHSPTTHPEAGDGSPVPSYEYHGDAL
How it was run: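 Whole-cell recording at room temperature in HEK293A cells transfected with GFP-mANO1, GFP-mANO2 or GFP-mTTYH1. 1 s ramps from +80 to -80 mV, holding potential -10 mV. For ANO1/ANO2: pipette CsCl 146 mM with Ca-EGTA-NMDG, pH 7.3; bath NaCl-based, pH 7.3. For TTYH1: Tris-aspartate pipette (pH 7.2) and Tris-HCl bath (pH 7.4), with […] and BaCl2 added to block K+ channels, and hypotonic (220 mOsm/kg) bath. Washout recordings assessed reversibility.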

[2] = molecular target: T2, Anoctamin-1 (Homo sapiens) (UniProt Q5XXA6); experiment: Induction of ANO1 degradation in human U251 cells at 10 uM incubated for 24 hrs by western blot analysis; format: cell-based; conditions: U-251
T2 sequence (whole entry): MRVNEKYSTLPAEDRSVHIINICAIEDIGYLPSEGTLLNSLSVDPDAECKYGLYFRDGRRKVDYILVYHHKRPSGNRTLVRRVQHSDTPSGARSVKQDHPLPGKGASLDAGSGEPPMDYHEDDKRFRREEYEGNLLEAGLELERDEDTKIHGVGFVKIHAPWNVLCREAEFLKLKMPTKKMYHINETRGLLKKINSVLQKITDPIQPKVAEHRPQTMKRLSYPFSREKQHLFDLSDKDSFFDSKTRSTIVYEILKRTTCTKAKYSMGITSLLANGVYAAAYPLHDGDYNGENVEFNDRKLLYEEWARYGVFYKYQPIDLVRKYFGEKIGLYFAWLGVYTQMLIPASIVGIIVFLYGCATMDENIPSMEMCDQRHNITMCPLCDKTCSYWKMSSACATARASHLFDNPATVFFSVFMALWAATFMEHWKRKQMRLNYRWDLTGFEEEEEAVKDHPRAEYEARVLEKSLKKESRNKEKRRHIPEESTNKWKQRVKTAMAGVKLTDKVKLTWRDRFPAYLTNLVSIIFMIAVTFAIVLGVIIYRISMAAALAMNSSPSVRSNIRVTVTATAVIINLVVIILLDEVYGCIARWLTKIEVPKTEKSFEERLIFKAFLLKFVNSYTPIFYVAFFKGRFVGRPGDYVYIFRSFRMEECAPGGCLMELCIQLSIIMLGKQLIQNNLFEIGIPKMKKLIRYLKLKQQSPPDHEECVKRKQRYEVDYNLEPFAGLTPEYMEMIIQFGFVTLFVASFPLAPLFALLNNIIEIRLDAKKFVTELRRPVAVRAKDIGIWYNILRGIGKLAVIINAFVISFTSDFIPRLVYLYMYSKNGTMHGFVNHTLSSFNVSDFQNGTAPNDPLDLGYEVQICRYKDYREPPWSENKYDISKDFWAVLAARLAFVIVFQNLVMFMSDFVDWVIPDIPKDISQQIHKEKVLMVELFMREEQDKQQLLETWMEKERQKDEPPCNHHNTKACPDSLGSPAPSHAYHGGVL
How it was run: (§1)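 U251 cells (5×10^5) treated with 10 μM inhibitor for 24 h. Alternatively, treated 6 h with 10 μM inhibitor, then MG132 (20 μM, a proteasome inhibitor) for a further 18 h. NP40 lysates immunoblotted for ANO1, β-actin as loading control; band densitometry.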

U-251 [3] = experiment: Upregulation of E-cadherin protein expression in human U251 cells incubated for 18 hrs by Western blot analysis; format: functional, cell-based; conditions: dose 1-10 µM
How it was run: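 U251 cells (5×10^5) treated with compounds for 18 h, lysed in NP40 buffer with protease inhibitors. 25 μg lysate run on SDS-PAGE and blotted for E-cadherin, β-actin as loading control. Primary antibodies at 1:1000 (actin 1:10000). Bands quantified by densitometry; one-way ANOVA.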

U-251 [4] = experiment: Inhibition of cell migration in human U251 cells at 5 uM incubated for 18 hrs by wound healing assay; format: functional, cell-based
How it was run: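 U251 monolayer, 2.0×10^5 cells/well, plated overnight, then scratched and washed with PBS. Incubated 18 h in complete medium with compound (1, 5 or 10 μM). Wound area imaged before and after incubation; migration ratio taken from migrated area. One-way ANOVA.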

[5] = molecular target: T2, Anoctamin-1 (Homo sapiens); experiment: Induction of ANO1 degradation in human U251 cells at 10 uM preincubated with compound for 6 hrs followed by treatment with proteasome inhibitor, MG132 for 18 hrs by western blot analysis; format: cell-based; conditions: U-251, time 24.0 hrs; how it was run: as §1
U-251 [6] = experiment: Inhibition of cell migration in human U251 cells at 10 uM incubated for 18 hrs by wound healing assay; format: functional
How it was run: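 U251 monolayer, 2.0×10^5 cells/well, plated overnight, then scratched and washed with PBS. Wound area imaged before and after incubation; migration ratio taken from migrated area. One-way ANOVA.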

Structure (SMILES)	inhibition [1]	Activity [2]	Activity (U-251 [3])	inhibition (U-251 [4])	Activity [5]	inhibition (U-251 [6])	inhibition at 10 µM (U-251 [6])
NC(=O)c1c(NC(=S)NC(=O)c2ccc(Cl)cc2)sc2c1CCC2	57.6%	Active	Dose-dependent effect	Active	inactive	Active	–
CC(C)(C)C(=O)Nc1sc2c(c1C(N)=O)CCC(C(C)(C)C)C2 (configuration not stated)	50.6%	Active	Dose-dependent effect	Active	inactive	–	90%
